Data: paper PMC8282703 (Clinical cancer research : an official journal of the …, 2021)
Where “and” joins values, the source holds several entries; their conditions need not be identical. Identical values can stand only once. Like-named read-outs stand apart in the source and are kept apart here.

How the values were obtained:
advanced solid tumors [1] = test: Phase 1 trial of adavosertib: tumor response by RECIST 1.1
Wee1 kinase [2] = details: cited from earlier work
advanced solid tumors [3] = details: cited from earlier work
[4] = Plasma pharmacokinetics of adavosertib; details: human, oral, 300 mg
[5] = twice daily x 5 doses for 2 weeks, in 3-week cycles; cited from earlier work
phospho-Cdk1 = details: chemotherapy combinations, cited from earlier work
[6] = human, in vivo
PKMYT1 = details: cited from earlier work
[7] = test system: recurrent uterine serous carcinoma; details: adavosertib monotherapy; cited from earlier work
[8] = test system: pHH3, γH2AX, RAD51, pNbs1; test: DNA damage response and mitosis markers in paired tumor biopsies; type: in vivo, patients
Procedure, shortened: (§1)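 Expansion-cohort patients got 300 mg once daily on days 1-5 and 8-12 of 21-day cycles, with prophylactic anti-emetics. Paired 18-gauge core needle tumor biopsies were taken on C1D1 and C1D8 before the daily dose, after the 72-h dosing pause on days 6-7. Nuclear marker levels were assessed. pY15-Cdk, γH2AX and pNbs1 were reported as percent nuclear area positive. Patients were grouped by baseline pY15-Cdk.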

Wee1 kinase [9] = test: Nuclear pY15-Cdk1/2 in paired tumor biopsies; type: in vivo, patients
Procedure, shortened: as §1

C=CCn1c(=O)c2cnc(Nc3ccc(N4CCN(C)CC4)cc3)nc2n1-c1cccc(C(C)(C)O)n1 [adavosertib]
Median number of treatment cycles, patients with SD (advanced solid tumors [1]; 20 patients, range 2-26): 4 cycles | Patients with SD receiving ≥ 11 cycles of treatment (advanced solid tumors [1]; of 20 patients with SD): 5 patients | Patients with best response of SD for ≥ 9 months (advanced solid tumors [1]; once-daily adavosertib): 5 patients | Overall response rate (advanced solid tumors [1]; once-daily adavosertib, 42 enrolled patients, 90% confidence interval [6%, 26%]): 14% | Patients with PR at the 400 mg dose level (advanced solid tumors [1]; out of the 3 enrolled, both ovarian cancer, dose-reduced to 300 mg): 2 patients | Patients with PR at the MTD (300 mg) (advanced solid tumors [1]; out of the 26 enrolled at the MTD): 4 patients | Reduction of nuclear pY15-Cdk, twice-daily arm, individual patients (Wee1 kinase [2]; 2-5 hours after dose 5, 2 of 2 patients): 84% and 90% | Wee1 kinase suppression (pY15-Cdk1/2 reduction), twice-daily arm (Wee1 kinase [2]; tumor biopsies 2-5 hours after the fifth dose): 80-90% | Overall response rate, twice-daily adavosertib (advanced solid tumors [3]; 25 enrolled patients, 90% confidence interval [1%, 23%]): 8% | PRs, twice-daily adavosertib (advanced solid tumors [3]; among 25 enrolled patients): 2 patients | Alanine aminotransferase increased, Grade 1-2 (%) (human, in vivo): 11 (26%) patients (%) | Anemia, Grade 1-2 (%) (human, in vivo): 20 (47%) patients (%) | Anemia, Grade 3 (%) (human, in vivo): 9 (21%) patients (%) | Anemia, any-grade (human, in vivo): 69% | Anemia, ≥ grade 3 (human, in vivo): 21% | Anorexia, Grade 1-2 (%) (human, in vivo): 17 (40%) patients (%) | Aspartate aminotransferase increased, Grade 1-2 (%) (human, in vivo): 11 (26%) patients (%) | Dehydration, Grade 1-2 (%) (human, in vivo): 5 (12%) patients (%) | Dehydration, Grade 3 (%) (human, in vivo): 1 (2%) patients (%) | Diarrhea, Grade 1-2 (%) (human, in vivo): 25 (60%) patients (%) | Diarrhea, Grade 3 (%) (human, in vivo): 2 (5%) patients (%) | Dose-limiting toxicities (type) (human, in vivo): grade 4 hematological toxicity and grade 3 fatigue | Fatigue, Grade 1-2 (%) (human, in vivo): 19 (45%) patients (%) | Fatigue, Grade 3 (%) (human, in vivo): 3 (7%) patients (%) | Febrile neutropenia, Grade 3 (%) (human, in vivo): 1 (2%) patients (%) | Gastrointestinal adverse events (nausea, vomiting, diarrhea) that were ≥ grade 3 (human, in vivo): ≤ 12% | Hypoalbuminemia, Grade 1-2 (%) (human, in vivo): 9 (21%) patients (%) | Hypocalcemia, Grade 1-2 (%) (human, in vivo): 3 (7%) patients (%) | Hypocalcemia, Grade 3 (%) (human, in vivo): 1 (2%) patients (%) | Hypocalcemia, grade 3 incidence (human, in vivo): 2% | Hypokalemia, Grade 1-2 (%) (human, in vivo): 5 (12%) patients (%) | Hypokalemia, Grade 3 (%) (human, in vivo): 1 (2%) patients (%) | Hypokalemia, grade 3 incidence (human, in vivo): 2% | Hypomagnesemia, Grade 1-2 (%) (human, in vivo): 7 (17%) patients (%) | Hypomagnesemia, Grade 3 (%) (human, in vivo): 1 (2%) patients (%) | Hypomagnesemia, grade 3 incidence (human, in vivo): 2% | Hyponatremia, Grade 1-2 (%) (human, in vivo): 8 (19%) patients (%) | Hyponatremia, Grade 3 (%) (human, in vivo): 1 (2%) patients (%) | Hyponatremia, grade 3 incidence (human, in vivo): 2% | Hypophosphatemia, Grade 1-2 (%) (human, in vivo): 10 (24%) patients (%) | Hypophosphatemia, Grade 3 (%) (human, in vivo): 6 (14%) patients (%) | Hypophosphatemia, ≥ grade 3 (human, in vivo): 14% | Leukopenia, Grade 1-2 (%) (human, in vivo): 12 (29%) patients (%) | Leukopenia, Grade 3 (%) (human, in vivo): 5 (12%) patients (%) | Leukopenia, Grade 4 (%) (human, in vivo): 4 (10%) patients (%) | Leukopenia, grade 4 events (human, in vivo): 10% | Leukopenia, ≥ grade 3 (human, in vivo): 21% | Lymphopenia, Grade 1-2 (%) (human, in vivo): 18 (43%) patients (%) | Lymphopenia, Grade 3 (%) (human, in vivo): 12 (29%) patients (%) | Lymphopenia, any-grade (human, in vivo): 71% | Lymphopenia, ≥ grade 3 (human, in vivo): 29% | Median duration until recovery, grade 3/4 leukopenia (human, in vivo): 5 days | Median duration until recovery, grade 3/4 lymphopenia (human, in vivo): 18 days | Median duration until recovery, grade 3/4 neutropenia (human, in vivo): 5 days | Nausea, Grade 1-2 (%) (human, in vivo): 31 (74%) patients (%) | Nausea, Grade 3 (%) (human, in vivo): 3 (7%) patients (%) | Nausea, any grade, patients (human, in vivo): 81% | Nausea, vomiting, or diarrhea, each, patients (human, in vivo): > 60% | Neutropenia, Grade 1-2 (%) (human, in vivo): 5 (12%) patients (%) | Neutropenia, Grade 3 (%) (human, in vivo): 4 (10%) patients (%) | Neutropenia, Grade 4 (%) (human, in vivo): 5 (12%) patients (%) | Neutropenia, grade 4 events (human, in vivo): 12% | Thrombocytopenia, Grade 1-2 (%) (human, in vivo): 13 (31%) patients (%) | Thrombocytopenia, Grade 3 (%) (human, in vivo): 5 (12%) patients (%) | Thrombocytopenia, Grade 4 (%) (human, in vivo): 1 (2%) patients (%) | Thrombocytopenia, grade 4 events (human, in vivo): 2% | Vomiting, Grade 1-2 (%) (human, in vivo): 24 (57%) patients (%) | Vomiting, Grade 3 (%) (human, in vivo): 5 (12%) patients (%) | DLTs at dose levels other than 400 mg QD (in vivo): No DLTs | Recommended phase 2 dose (RPh2D) (once daily on days 1-5 and 8-12 in 21-day cycles): 300 mg | Upper respiratory infection, Grade 3 (%) (once-daily adavosertib, n = 42 patients): 1 (2%) patients (%) | concentration at 72 h [4]: > 5 nM | MTD, twice-daily regimen [5]: 225 mg | Target suppression (phospho-Cdk1 attenuation) (phospho-Cdk1; adavosertib twice daily at 25 mg): not at 25 mg | Target suppression (phospho-Cdk1 attenuation) (phospho-Cdk1; adavosertib twice daily at 200 mg or 225 mg): significant target suppression | Plasma concentrations day 5 versus day 1 [6]: higher on day 5 compared to day 1 | Inhibition of PKMYT1 (PKMYT1): does not substantially inhibit PKMYT1 | Preliminary overall response rate [7]: 29% | Nuclear pHH3 levels between baseline and C1D8 ([8]; 8 patients): generally unchanged | Changes in tumor levels of nuclear RAD51 ([8]; 8 patients, baseline vs C1D8): None of the 8 patients evaluable for pharmacodynamic response showed changes | Levels of DNA repair markers (γH2AX and/or pNbs1) at C1D8 ([8]; both patients with significantly decreased pY15-Cdk): significant increases | pHH3 positivity at C1D8, patient 1010056 ([8]; from 1.1% at baseline, best response PD, p < 0.0001): 4.1 % cells positive | Increases in nuclear pY15-Cdk at C1D8 (Wee1 kinase [9]; 4 of 5 patients with low baseline pY15-Cdk (≤ 2.2% NAP), p < 0.0001): 192%-1094% | Patients with tumor pY15-Cdk levels higher than baseline on C1D8 (pre-dose) (Wee1 kinase [9]; of 8 patients with evaluable biopsy pairs (of 5 with low baseline)): 4 patients
